The term CC50 denotes the concentration at which the toxic effect on the cells reaches its halfway point. As a reminder, the IC50 is the point on the concentration scale where inhibition reaches its midpoint.

The values that follow come from ChEMBL document CHEMBL3860076, “New inhibitors of tyrosyl-DNA phosphodiesterase I (Tdp 1) combining 7-hydroxycoumarin and monoterpenoid moieties” (Bioorg Med Chem, 2016).

Molecules are shown by their SMILES.

Data set [1] concerns the target T1, Tyrosyl-DNA phosphodiesterase 1 (Homo sapiens, UniProt Q9NUW8). The experiment in a line: Reversal of Tdp1-mediated drug resistance in human MCF7 cells assessed as fold reduction in camptothecin CC50 at 5 uM measured after 72 hrs by MTT assay relative to camptothecin alone. Type of data set: cell-based. The method, boiled down: (§1)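 MCF-7 cells, about 2000 per well, were pre-incubated for 24 h at 37 °C in IMDM (5% CO₂). They were then given graded camptothecin concentrations together with a fixed 5 μM coumarin. After 72 h, viable cells were measured by MTT. Camptothecin CC50 was estimated with and without the coumarin.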
(Formazan colour is commonly taken as a measure of viable cells.)

In data set [2] the target is T1, Tyrosyl-DNA phosphodiesterase 1. The data set can be described thus: Reversal of Tdp1-mediated drug resistance in human MCF7 cells assessed as camptothecin CC50 at 5 uM measured after 72 hrs by MTT assay (reference value: 1430 +/- 430 nM). In kind it is cell-based. The method, boiled down: as §1
The target is the same in data set [3].
Data set [4] can be described thus: Cytotoxicity against human RPMI8226 cells expressing low levels of Tdp1 assessed as reduction in cell viability up to 100 uM measured after 72 hrs by MTT assay. In kind it is toxicity, cell-based. Conditions: rpmi-8226, 72 h. The method in brief: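 RPMI 8226 human myeloma cells were seeded at about 2000 per well and treated with the coumarins. They were incubated at 37 °C in RPMI 1640 medium (5% CO₂). Viability was measured by MTT.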

The nature of data set [5]: Cytotoxicity against human MCF7 cells expressing Tdp1 assessed as reduction in cell viability measured after 72 hrs by MTT assay. Type of data set: toxicity, cell-based. Conditions: for Activity: mcf7, 72 h. The method in brief:
(§2)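 MCF-7 mammary adenocarcinoma cells, about 2000 per well, were pre-incubated for 24 h at 37 °C in IMDM (5% CO₂). They were then exposed to the coumarins over a dose series up to 100 μM. After 72 h, live cells were quantified by colorimetric MTT test. CC50 was read from the dose-response curve.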

Data set [6] is described as follows: Cytotoxicity against human MCF7 cells expressing Tdp1 assessed as reduction in cell viability up to 100 uM measured after 72 hrs by MTT assay. In kind it is toxicity, cell-based. As to conditions: mcf7, 72 h. The method in brief:
as §2

T1 sequence (Q9NUW8 whole entry): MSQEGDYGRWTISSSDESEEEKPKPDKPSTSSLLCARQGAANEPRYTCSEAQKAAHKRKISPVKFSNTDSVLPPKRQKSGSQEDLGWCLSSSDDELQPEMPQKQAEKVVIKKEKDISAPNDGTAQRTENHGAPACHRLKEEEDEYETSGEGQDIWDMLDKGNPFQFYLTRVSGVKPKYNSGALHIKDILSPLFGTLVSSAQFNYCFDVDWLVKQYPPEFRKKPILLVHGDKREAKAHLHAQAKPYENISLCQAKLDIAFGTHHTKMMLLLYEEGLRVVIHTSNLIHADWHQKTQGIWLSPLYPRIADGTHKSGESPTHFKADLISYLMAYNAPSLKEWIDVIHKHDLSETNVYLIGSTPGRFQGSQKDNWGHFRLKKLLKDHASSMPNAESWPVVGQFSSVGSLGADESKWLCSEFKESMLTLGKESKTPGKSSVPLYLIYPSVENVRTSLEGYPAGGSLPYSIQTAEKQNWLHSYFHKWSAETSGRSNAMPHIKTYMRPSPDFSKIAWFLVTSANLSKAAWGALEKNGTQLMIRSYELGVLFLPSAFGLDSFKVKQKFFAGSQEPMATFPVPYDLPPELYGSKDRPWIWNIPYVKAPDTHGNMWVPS

As for `CC1(C)[C@@H]2CC=C(COc3ccc4c5c(c(=O)oc4c3)CCC5)[C@H]1C2`, in data set [1], the fold change (FC) is 8. For the same molecule, in data set [2], the CC50 came to 0.18 µM. The same molecule registered a half-maximal inhibitory concentration (IC50) in data set [3] of 0.675 µM. Moreover, the Activity entry in data set [4] is “Non-Toxic”. For the same molecule, in data set [5] (MCF7 cells expressing Tdp1), the CC50 at 72 h was more than 100 µM.
Turning to `CC1(C)[C@H]2CC=C(COc3ccc4c5c(c(=O)oc4c3)CCC5)[C@@H]1C2`, in data set [2], the half-maximal cytotoxic concentration (CC50) amounted to 0.33 µM. Moreover, in data set [3], the IC50 is 1.37 µM. Moreover, the Activity result in data set [6] is “Non-Toxic”.
Take `COc1cc(COc2ccc3c4c(c(=O)oc3c2)CCC4)cc(OC)c1OC`: in data set [3], the IC50 is more than 10 µM.
As to `Cc1cc(=O)oc2cc(OCC3=CC[C@@H]4C[C@H]3C4(C)C)ccc12`, the CC50 in data set [2] was 0.32 µM. The same molecule had an IC50 in data set [3] of 4.31 µM. Moreover, the Activity result in data set [4] is reported as “Non-Toxic”; in data set [5] it was “Toxic”.
The matching figures for `Cc1cc(=O)oc2cc(OCC3=CC[C@H]4C[C@@H]3C4(C)C)ccc12`: 0.34 µM, 1.56 µM, “Non-Toxic” and “Toxic”.
With `CC1(C)[C@@H]2CC=C(COc3ccc4c5c(c(=O)oc4c3)CCCC5)[C@H]1C2`, the CC50 in data set [2] turned out to be 0.41 µM. In data set [3], this molecule displayed a concentration for half-maximal inhibition (IC50) of 1.2 µM. The Activity entry in data set [4] and in data set [6] was “Non-Toxic” throughout.
`COc1cc(COc2ccc3c4c(c(=O)oc3c2)CCCC4)cc(OC)c1OC` registered an IC50 in data set [3] of more than 10 µM.
`COc1cc(COc2ccc3c(C)cc(=O)oc3c2)cc(OC)c1OC` gave an IC50 in data set [3] of more than 10 µM.
Regarding `CC1(C)[C@H]2CC=C(CCOc3ccc4c5c(c(=O)oc4c3)CCCC5)[C@@H]1C2`, in data set [2], the half-maximal cytotoxic concentration (CC50) was 2.3 µM. Also, it took 1.45 µM to reach half-maximal inhibition in data set [3] (IC50). In addition, the Activity entry in data set [5] is given as “Dose-dependent effect”.
In data set [3], `CC1(C)[C@H]2CC=C(COc3ccc4c5c(c(=O)oc4c3)CCCC5)[C@@H]1C2` came in with a half-inhibitory concentration (IC50) of 1.23 µM. For the same molecule, the Activity entry in data set [6] is listed as “Non-Toxic”.
Molecule `COc1cccc(COc2ccc3c(C)cc(=O)oc3c2)c1` came in with a half-inhibitory concentration (IC50) in data set [3] of more than 10 µM.
Consider `COc1cccc(COc2ccc3c4c(c(=O)oc3c2)CCCC4)c1`, for which the midpoint of inhibition in data set [3], the IC50, lay at 4.93 µM.
`CC1(C)[C@H]2CC=C(CCOc3ccc4c5c(c(=O)oc4c3)CCC5)[C@@H]1C2` gave an IC50 in data set [3] of 1.09 µM. Moreover, the Activity result in data set [5] is given as “Dose-dependent effect”.
